pIC50, pKi: −log10 of the molar value. The source made the active and inactive calls. No cut-off for these calls is given here.
Tests used:
[1] = molecular target: Amyloid-beta precursor protein (Homo sapiens) (UniProt P05067); test: Inhibition of amyloid beta (1 to 42) (unknown origin) self-induced aggregation at 100 uM incubated for 48 hrs by thioflavin-T fluorescence assay relative to control
[2] = molecular target: Acetylcholinesterase (Homo sapiens) (UniProt P22303); test: Potency index, ratio of compound effect to donepezil effect for inhibition of recombinant human AChE-induced amyloid beta (1 to 42) aggregation at 100 uM
Chain of Acetylcholinesterase (Homo sapiens) (P22303 whole entry): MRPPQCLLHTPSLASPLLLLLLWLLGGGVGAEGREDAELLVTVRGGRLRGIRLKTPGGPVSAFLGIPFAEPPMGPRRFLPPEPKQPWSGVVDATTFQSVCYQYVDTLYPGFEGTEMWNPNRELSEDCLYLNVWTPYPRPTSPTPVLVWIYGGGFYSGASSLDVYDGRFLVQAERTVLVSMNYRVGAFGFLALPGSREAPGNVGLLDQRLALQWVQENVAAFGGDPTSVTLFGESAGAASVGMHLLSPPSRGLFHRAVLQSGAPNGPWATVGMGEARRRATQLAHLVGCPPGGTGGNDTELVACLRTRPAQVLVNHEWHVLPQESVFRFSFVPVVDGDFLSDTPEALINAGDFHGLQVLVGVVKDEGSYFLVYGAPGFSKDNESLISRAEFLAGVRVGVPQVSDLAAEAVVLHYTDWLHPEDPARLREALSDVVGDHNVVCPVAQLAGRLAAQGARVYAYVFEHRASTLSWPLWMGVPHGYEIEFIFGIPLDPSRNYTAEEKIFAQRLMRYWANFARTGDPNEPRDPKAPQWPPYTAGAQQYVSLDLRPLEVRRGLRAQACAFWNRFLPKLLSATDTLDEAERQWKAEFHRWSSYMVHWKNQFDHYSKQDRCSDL
In short: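 Prefibrillated Aβ1-42 (prepared 72 h at 37 °C in PBS/1% ammonium hydroxide) was coincubated with human recombinant AChE (0.01 u/mL) in 0.05 M KP buffer pH 7.4, 37 °C, 48 h, with or without compound or donepezil at 100 µM. ThT added; fluorescence read at ex 448/em 490 nm. % inhibition from intensities with vs without inhibitor; three experiments.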

[3] = Metal chelating activity assessed as compound-Cu2+ complex formation at 20 uM after 30 mins by UV-visible spectrophotometric analysis
In short: (§1)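 Compound (final 20 µM in methanol) mixed with metal salt (CuCl2, FeSO4, ZnCl2, AlCl3, MgCl2 or CaCl2, final 20 µM in methanol). After 30 min at room temperature, UV spectra recorded from 200 to 500 nm in 1-cm quartz cells on a dual-beam spectrophotometer.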

SH-SY5Y = test: Neuroprotection against H2O2-induced cell death in human SH-SY5Y cells assessed as cell viability at 10 uM preincubated for 3 hrs followed by H2O2 addition measured after 24 hrs by MTT assay relative to control; format: functional; conditions: read-out: Activity
In short: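 SH-SY5Y cells grown in DMEM with 10% FBS, 1% L-glutamine and antibiotics, 5×10^3/well. Compound (10 or 50 µM) for 3 h before 250 µM H2O2, then 24 h incubation. MTT read at 570 nm after DMSO solubilization. Viability as blank-corrected % of untreated control; three independent experiments, mean ± SEM.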

[4] = molecular target: Amyloid-beta precursor protein (Homo sapiens) (UniProt P05067); test: Potency index, ratio of compound effect to rifampicin effect for inhibition of amyloid beta (1 to 42) (unknown origin) self-induced aggregation at 100 uM
PC-12 [5] = test: Neuroprotection against H2O2-induced cell death in rat PC12 cells assessed as cell viability at 1 uM preincubated for 3 hrs followed by H2O2 stimulation measured after 2 hrs by MTT assay (reference value: 25.2 to 41.8%); format: functional; conditions: read-out: Activity
Acetylcholinesterase [6] = molecular target: T1, Acetylcholinesterase (Electrophorus electricus, UniProt O42275); test: Inhibition of electric eel AChE using acetylthiocholine iodide as substrate pretreated for 5 mins followed by substrate addition by Ellman's method
T1 sequence (O42275 whole entry): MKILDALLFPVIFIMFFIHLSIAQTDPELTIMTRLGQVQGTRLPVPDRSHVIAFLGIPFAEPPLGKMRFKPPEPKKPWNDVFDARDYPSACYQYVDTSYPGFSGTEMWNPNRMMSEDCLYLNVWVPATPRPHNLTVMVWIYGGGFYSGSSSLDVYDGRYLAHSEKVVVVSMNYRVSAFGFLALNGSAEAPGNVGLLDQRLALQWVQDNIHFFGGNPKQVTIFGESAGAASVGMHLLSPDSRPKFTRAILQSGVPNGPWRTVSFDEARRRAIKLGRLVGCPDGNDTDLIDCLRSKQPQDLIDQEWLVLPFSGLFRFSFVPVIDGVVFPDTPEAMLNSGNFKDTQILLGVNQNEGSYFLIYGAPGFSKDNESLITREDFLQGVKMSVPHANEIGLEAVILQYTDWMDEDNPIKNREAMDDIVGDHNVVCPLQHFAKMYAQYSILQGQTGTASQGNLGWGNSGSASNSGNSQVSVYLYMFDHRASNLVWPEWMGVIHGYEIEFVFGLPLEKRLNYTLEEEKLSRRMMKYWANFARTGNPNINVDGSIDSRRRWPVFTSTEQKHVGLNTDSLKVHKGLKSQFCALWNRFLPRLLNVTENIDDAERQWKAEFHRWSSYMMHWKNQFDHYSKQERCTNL

Cholinesterase = Cholinesterase (Equus caballus, UniProt P81908); test: Inhibition of equine serum BuChE using butyrylthiocholine iodide as substrate pretreated for 5 mins followed by substrate addition by Ellman's method
Chain of Cholinesterase (P81908 whole entry): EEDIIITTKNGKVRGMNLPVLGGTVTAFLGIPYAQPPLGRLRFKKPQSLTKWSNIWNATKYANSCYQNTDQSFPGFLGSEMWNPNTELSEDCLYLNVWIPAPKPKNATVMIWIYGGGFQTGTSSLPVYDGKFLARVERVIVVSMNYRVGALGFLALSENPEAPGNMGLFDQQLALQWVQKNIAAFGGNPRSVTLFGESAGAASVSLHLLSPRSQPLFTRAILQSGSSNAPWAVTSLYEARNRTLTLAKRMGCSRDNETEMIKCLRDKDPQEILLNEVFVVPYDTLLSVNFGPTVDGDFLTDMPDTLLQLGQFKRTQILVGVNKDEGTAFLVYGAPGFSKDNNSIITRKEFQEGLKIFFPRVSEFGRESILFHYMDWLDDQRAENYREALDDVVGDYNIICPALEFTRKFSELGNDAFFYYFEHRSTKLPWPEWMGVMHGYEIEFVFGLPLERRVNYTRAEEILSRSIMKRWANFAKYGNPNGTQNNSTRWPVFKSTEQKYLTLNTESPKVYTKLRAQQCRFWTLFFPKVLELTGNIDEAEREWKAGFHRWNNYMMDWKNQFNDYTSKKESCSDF
In short: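 Ellman assay with horse serum BuChE (5 IU/mL) in 0.1 M phosphate buffer pH 8.0 with DTNB. Compound was preincubated with enzyme 5 min, then butyrylthiocholine iodide was added. Absorbance read at 412 nm. IC50 from a log concentration vs % inhibition curve; triplicate runs.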

Acetylcholinesterase [7] = molecular target: T1, Acetylcholinesterase; test: Non-competitive inhibition of electric eel AChE using varying levels of acetylthiocholine iodide as substrate pretreated for 5 mins followed by substrate addition by Lineweaver-Burk plot analysis
[8] = Metal chelating activity assessed as compound-Al3+ complex formation at 20 uM after 30 mins by UV-visible spectrophotometric analysis; in short: as §1
PC-12 [9] = test: Inhibition of H2O2-induced ROS generation in rat PC12 cells preincubated for 6 hrs followed by H2O2 addition measured after 18 hrs by DCFH-DA staining based fluorimetric method; format: functional, cell-based
In short: (§2)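 PC12 cells at 1×10^4/well in RPMI with 10% FBS and penicillin/streptomycin, 24 h at 37 °C, 5% CO2. Test samples (1, 5, 10, 50 µM; ≤0.5% DMSO) for 6 h, PBS wash, then H2O2 150 µM for 18 h. Loaded with 10 µM DCFH-DA for 30 min at 37 °C in the dark, washed twice. DCF fluorescence read at ex 485/em 528 nm as % of untreated control. Three independent experiments, mean ± SEM.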

PC-12 [10] = test: Cytotoxicity against rat PC12 cells assessed as effect on cell viability at 1 to 50 uM by MTT assay; format: cell-based; conditions: pc-12, 50 µM
PC-12 [11] = test: Neuroprotection against H2O2-induced cell death in rat PC12 cells assessed as cell viability at 0.1 uM preincubated for 3 hrs followed by H2O2 stimulation measured after 2 hrs by MTT assay (reference value: 25.2 to 41.8%); format: functional; conditions: read-out: Activity
PC-12 [12] = test: Neuroprotection against H2O2-induced cell death in rat PC12 cells assessed as cell viability at 5 uM preincubated for 3 hrs followed by H2O2 stimulation measured after 2 hrs by MTT assay (reference value: 25.2 to 41.8%); format: functional; conditions: read-out: Activity
[13] = Metal chelating activity assessed as mole fraction of compound required to show 2:1 stoichiometry for compound-Cu2+ complex at 40 uM after 30 mins by UV titration method
In short: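 Molar ratio method: 2.5 mL of 40 µM ligand in methanol titrated with CuCl2 (1000 µM in methanol) in 0.01 mL steps. Absorbance at 365 nm plotted against mole fraction; stoichiometry read from where the two straight lines cross.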

[14] = Metal chelating activity assessed as compound-Zn2+ complex formation at 20 uM after 30 mins by UV-visible spectrophotometric analysis; in short: as §1
[15] = molecular target: Amyloid-beta precursor protein (Homo sapiens) (UniProt P05067); test: Potency index, ratio of compound effect to donepezil effect for inhibition of amyloid beta (1 to 42) (unknown origin) self-induced aggregation at 100 uM
[16] = Metal chelating activity assessed as compound-Ca2+ complex formation at 20 uM after 30 mins by UV-visible spectrophotometric analysis; in short: as §1
[17] = molecular target: Acetylcholinesterase (Electrophorus electricus) (UniProt O42275); test: Mixed-type inhibition of electric eel AChE using varying levels of acetylthiocholine iodide as substrate pretreated for 5 mins followed by substrate addition by Lineweaver-Burk plot analysis
Chain of Acetylcholinesterase (Electrophorus electricus) (O42275 24-633 limits assumed): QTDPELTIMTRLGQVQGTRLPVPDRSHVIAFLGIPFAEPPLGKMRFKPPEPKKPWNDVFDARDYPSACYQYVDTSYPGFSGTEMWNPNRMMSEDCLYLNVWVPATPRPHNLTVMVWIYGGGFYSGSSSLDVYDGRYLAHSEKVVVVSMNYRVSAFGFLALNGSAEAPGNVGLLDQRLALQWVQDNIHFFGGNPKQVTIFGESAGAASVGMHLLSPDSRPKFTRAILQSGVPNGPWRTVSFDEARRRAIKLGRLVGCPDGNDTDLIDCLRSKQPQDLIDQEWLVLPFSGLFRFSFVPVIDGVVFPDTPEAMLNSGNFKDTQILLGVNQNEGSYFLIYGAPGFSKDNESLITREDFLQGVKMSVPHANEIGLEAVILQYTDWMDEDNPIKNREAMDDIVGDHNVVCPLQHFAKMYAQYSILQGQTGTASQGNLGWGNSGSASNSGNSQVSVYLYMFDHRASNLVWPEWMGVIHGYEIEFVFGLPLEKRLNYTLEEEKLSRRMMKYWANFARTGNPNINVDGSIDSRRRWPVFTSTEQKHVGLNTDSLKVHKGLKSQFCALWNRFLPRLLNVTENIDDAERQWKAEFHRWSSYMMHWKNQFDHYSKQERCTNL
In short: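 Electric eel AChE (5 IU/mL) by Ellman method in 0.1 M phosphate buffer pH 8.0 with DTNB. Inhibitor was preincubated 5 min, then acetylthiocholine iodide was added at different concentrations. Absorbance followed at 412 nm. Inhibition type from reciprocal Lineweaver-Burk plots; Ki from a secondary replot of slope vs inhibitor concentration.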

PC-12 [18] = test: Neuroprotection against H2O2-induced cell death in rat PC12 cells assessed as cell viability at 20 uM preincubated for 3 hrs followed by H2O2 stimulation measured after 2 hrs by MTT assay (reference value: 25.2 to 41.8%); format: functional; conditions: read-out: Activity
PC-12 [19] = test: Inhibition of H2O2-induced ROS generation in rat PC12 cells assessed as intracellular ROS level at 5 uM preincubated for 6 hrs followed by H2O2 addition measured after 18 hrs by DCFH-DA staining based fluorimetric method relative to control; format: functional; parameters: scale not given: the % may be the effect or the level left; in short: as §2
PC-12 [20] = test: Neuroprotection against H2O2-induced cell death in rat PC12 cells assessed as cell viability at 10 uM preincubated for 3 hrs followed by H2O2 stimulation measured after 2 hrs by MTT assay (reference value: 25.2 to 41.8%); format: functional; conditions: read-out: Activity
[21] = Metal chelating activity assessed as compound-Fe2+ complex formation at 20 uM after 30 mins by UV-visible spectrophotometric analysis; in short: as §1

Chain of Amyloid-beta precursor protein (Homo sapiens) (P05067 whole entry): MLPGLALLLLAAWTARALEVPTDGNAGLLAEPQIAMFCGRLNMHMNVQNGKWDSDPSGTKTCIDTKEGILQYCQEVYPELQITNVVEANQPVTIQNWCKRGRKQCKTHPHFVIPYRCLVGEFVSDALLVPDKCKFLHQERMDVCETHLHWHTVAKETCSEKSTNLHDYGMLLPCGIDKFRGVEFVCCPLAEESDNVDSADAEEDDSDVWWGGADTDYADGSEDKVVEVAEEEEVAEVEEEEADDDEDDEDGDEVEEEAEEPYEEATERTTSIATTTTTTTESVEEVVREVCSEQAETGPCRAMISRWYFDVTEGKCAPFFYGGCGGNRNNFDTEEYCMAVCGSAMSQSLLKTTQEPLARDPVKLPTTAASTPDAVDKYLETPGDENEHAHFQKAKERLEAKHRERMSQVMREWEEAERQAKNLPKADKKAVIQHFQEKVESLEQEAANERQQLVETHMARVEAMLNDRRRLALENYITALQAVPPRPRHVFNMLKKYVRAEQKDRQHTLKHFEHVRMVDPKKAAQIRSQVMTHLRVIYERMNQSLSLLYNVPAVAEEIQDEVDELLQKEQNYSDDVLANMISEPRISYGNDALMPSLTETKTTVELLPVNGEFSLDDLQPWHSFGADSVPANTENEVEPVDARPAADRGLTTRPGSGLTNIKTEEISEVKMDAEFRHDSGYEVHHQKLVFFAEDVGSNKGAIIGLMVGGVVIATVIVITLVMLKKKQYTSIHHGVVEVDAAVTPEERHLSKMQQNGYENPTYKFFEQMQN

## COc1ccc(-c2cc3ccc(OCCCn4cc(CNC(=O)CCCCC5CCSS5)nn4)cc3oc2=O)cc1OC (stereo not drawn)
[1]
  inhibition: 51.2%
[2]
  Ratio: 2
[3]
  Activity: Active
SH-SY5Y
  viability at 10 µM: 64%
[4]
  Ratio: 2
PC-12 [5]
  viability at 1 µM: 39.3%
Acetylcholinesterase [6]
  pIC50: 4.79
Cholinesterase
  pIC50: 4.31
Acetylcholinesterase [7]
  pKi: 5.16
[8]
  Activity: inactive
PC-12 [9]
  inhibition: Dose-dependent effect
PC-12 [10]
  Activity: Non-Toxic
PC-12 [11]
  viability at 0.1 µM: 36.4%
PC-12 [12]
  viability at 5 µM: 40.6%
[13]
  Activity: 0.5 molar ratio
[14]
  Activity: inactive
[15]
  Ratio: 2
[16]
  Activity: inactive
[17]
  inhibition: Active
PC-12 [18]
  viability at 20 µM: 45.6%
PC-12 [19]
  Activity: 79.32%
PC-12 [20]
  viability at 10 µM: 43.5%
[21]
  Activity: Active

Source: ChEMBL document CHEMBL4152262, “Design, synthesis and evaluation of novel multi-target-directed ligands for treatment of Alzheimer's disease based on coumarin and lipoic acid scaffolds” (Eur J Med Chem, 2018)
